Consider 26 molecules from ChEMBL document CHEMBL4425120, “N1-Azinylsulfonyl-1H-indoles: 5-HT6 Receptor Antagonists with Procognitive and Antidepressant-Like Properties” (ACS Med Chem Lett, 2016).

Active and inactive are the calls of the source. The rule behind the calls is not given here.

The target in series [1] is T1, 5-hydroxytryptamine receptor 6 (Homo sapiens, UniProt P50406). Nature of the series: Displacement of [3H]-LSD from human 5-HT6 receptor expressed in HEK293 cells by microbeta liquid scintillation counting. Format: cell-based. The essentials: (§1)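 Ki values reported as the mean of two independent radioligand binding experiments.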
Series [2] has as its target T1, 5-hydroxytryptamine receptor 6. Nature of the series: Inhibition of 5-HT6 receptor (unknown origin).
The target in series [3] is 5-hydroxytryptamine receptor 7 (Homo sapiens, UniProt P34969). Nature of the series: Displacement of [3H]-5-CT from human 5-HT7B receptor expressed in HEK293 cells by microbeta liquid scintillation counting. The series is classed as cell-based. The essentials: as §1
The species entered for series [4] is Homo sapiens. Nature of the series: Selectivity ratio of Ki for human 5-HT1A receptor expressed in HEK293 cells to Ki for human 5-HT6 receptor expressed in HEK293 cells. Format: cell-based.
Series [5] is filed under the species Homo sapiens. The series can be described thus: Selectivity ratio of Ki for human 5-HT7B receptor expressed in HEK293 cells to Ki for human 5-HT6 receptor expressed in HEK293 cells. Format: cell-based.
The species named for series [6] is Homo sapiens. The series can be described thus: Selectivity ratio of Ki for human 5-HT2A receptor expressed in HEK293 cells to Ki for human 5-HT6 receptor expressed in HEK293 cells. Format: cell-based.
For series [7], the species on record is Homo sapiens. Nature of the series: Selectivity ratio of Ki for human D2L receptor expressed in HEK293 cells to Ki for human 5-HT6 receptor expressed in HEK293 cells. Format: cell-based.
Series [8] has as its target 5-hydroxytryptamine receptor 2A (Homo sapiens, UniProt P28223). The series can be described thus: Displacement of [3H]-Ketanserin from human 5-HT2A receptor expressed in HEK293 cells by microbeta liquid scintillation counting. The series is classed as cell-based. The essentials:
as §1
For orientation: Loss of bound radioactivity is the signal in a displacement assay; it reports binding, not function.

Series [9] addresses D(2) dopamine receptor (Homo sapiens, UniProt P14416). Nature of the series: Displacement of [3H]-Raclopride from human D2L receptor expressed in HEK293 cells by microbeta liquid scintillation counting. Format: cell-based. Summed up:
as §1

Series [10] concerns the target T2, 5-hydroxytryptamine receptor 1A (Homo sapiens, UniProt P08908).
T2 sequence (P08908 whole entry): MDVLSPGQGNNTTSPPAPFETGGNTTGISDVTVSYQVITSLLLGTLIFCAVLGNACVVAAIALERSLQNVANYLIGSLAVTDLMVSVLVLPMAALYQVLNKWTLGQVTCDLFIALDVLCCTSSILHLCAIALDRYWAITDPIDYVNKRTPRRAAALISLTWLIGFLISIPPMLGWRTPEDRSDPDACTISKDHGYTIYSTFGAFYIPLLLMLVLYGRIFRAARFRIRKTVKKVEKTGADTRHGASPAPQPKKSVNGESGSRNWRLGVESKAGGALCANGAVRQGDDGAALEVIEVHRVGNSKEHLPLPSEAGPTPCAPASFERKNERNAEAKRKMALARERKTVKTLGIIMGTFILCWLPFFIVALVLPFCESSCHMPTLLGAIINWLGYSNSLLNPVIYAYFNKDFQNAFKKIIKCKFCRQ
The series can be described thus: Displacement of [3H]-8-OH-DPAT from human 5-HT1A receptor expressed in HEK293 cells by microbeta liquid scintillation counting. Format: cell-based. Summed up: as §1

Series [11] in a line: Toxicity in Sprague-Dawley rat assessed as effect on locomotory activity at 0.3 to 3 mg/kg, ip measured for 5 mins by open field test. The series is classed as organism-based. Conditions: in vivo.
The subject of series [12] is Rattus norvegicus. The series can be described thus: Antianxietic activity in ip dosed Wistar rat assessed as increase in number of licks accepted measured for 5 mins by Vogel conflict drinking test. As to conditions: read-out: MED. The series is classed as functional.
The test system of series [13] is Rattus norvegicus. Nature of the series: Antianxietic activity in ip dosed Wistar rat assessed as increase in number of shocks accepted measured for 5 mins by Vogel conflict drinking test. Conditions: read-out: MED. The series is classed as functional.
Series [14] relates to Rattus norvegicus. Nature of the series: Antidepressant activity in Sprague-Dawley rat assessed as reduction in immobility time at 3 mg/kg, ip adminstered 60 mins prior to testing measured for 5 mins by forced swimming test. The series is classed as functional, organism-based. The essentials:
(§2)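 Modified forced swim test in rats, compounds given i.p.; immobility and climbing times scored against a vehicle-treated group; N = 7–8 animals per group; mean ± SEM.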

For series [15], the system named is Rattus norvegicus. Nature of the series: Cognitive enhancing effect in Sprague-Dawley rat assessed as reversal of PCP induced memory deficit at 0.3 to 1 mg/kg, ip administered 1 hour and 15 mins before familiarization phase by novel object recognition test. Format: functional, organism-based. The essentials: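 Novel object recognition in rats with PCP-induced memory deficit; compounds given i.p.; groups compared with vehicle and with PCP; N = 7–12 animals per group; mean ± SEM.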

The test system of series [16] is Rattus norvegicus. The series can be described thus: Antidepressant activity in Sprague-Dawley rat assessed as increase in climbing time at 3 mg/kg, ip adminstered 60 mins prior to testing measured for 5 mins by forced swimming test. The series is classed as functional, organism-based. The essentials: as §2
For series [17], the target named is 5-hydroxytryptamine receptor 6 (Rattus norvegicus, UniProt P31388). Nature of the series: Displacement of [3H]Lu AE60157 from rat brain 5-HT6 receptor.

For orientation: Ki means the equilibrium dissociation constant of an inhibitor or competing ligand from its target. Read a high Ki as a looser hold on the target.

T1 sequence (P50406 whole entry): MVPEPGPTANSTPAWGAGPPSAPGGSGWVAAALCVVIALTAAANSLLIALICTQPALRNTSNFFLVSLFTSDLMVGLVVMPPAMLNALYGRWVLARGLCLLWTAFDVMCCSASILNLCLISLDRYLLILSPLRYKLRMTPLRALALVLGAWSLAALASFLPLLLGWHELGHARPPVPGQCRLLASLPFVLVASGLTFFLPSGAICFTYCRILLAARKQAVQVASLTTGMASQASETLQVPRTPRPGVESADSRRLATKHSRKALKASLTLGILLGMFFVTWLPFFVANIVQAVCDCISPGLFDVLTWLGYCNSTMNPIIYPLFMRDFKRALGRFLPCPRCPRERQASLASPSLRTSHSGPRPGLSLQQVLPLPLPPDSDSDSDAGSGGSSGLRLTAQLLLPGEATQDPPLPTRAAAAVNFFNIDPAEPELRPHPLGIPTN
Sequence of 5-hydroxytryptamine receptor 2A (P28223 whole entry): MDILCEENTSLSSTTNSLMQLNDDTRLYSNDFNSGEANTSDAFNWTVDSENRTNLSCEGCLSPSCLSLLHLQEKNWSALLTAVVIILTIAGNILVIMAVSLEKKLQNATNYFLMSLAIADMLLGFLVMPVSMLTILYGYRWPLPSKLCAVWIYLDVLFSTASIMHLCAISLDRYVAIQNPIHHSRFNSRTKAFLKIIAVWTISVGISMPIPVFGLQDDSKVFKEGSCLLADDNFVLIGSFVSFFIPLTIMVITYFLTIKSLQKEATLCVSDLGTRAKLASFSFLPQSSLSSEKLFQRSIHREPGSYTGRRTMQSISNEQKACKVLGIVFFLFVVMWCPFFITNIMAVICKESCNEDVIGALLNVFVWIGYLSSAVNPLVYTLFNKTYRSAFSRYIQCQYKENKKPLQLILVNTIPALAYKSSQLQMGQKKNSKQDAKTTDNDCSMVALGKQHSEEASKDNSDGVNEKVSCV
Sequence of D(2) dopamine receptor (P14416 whole entry): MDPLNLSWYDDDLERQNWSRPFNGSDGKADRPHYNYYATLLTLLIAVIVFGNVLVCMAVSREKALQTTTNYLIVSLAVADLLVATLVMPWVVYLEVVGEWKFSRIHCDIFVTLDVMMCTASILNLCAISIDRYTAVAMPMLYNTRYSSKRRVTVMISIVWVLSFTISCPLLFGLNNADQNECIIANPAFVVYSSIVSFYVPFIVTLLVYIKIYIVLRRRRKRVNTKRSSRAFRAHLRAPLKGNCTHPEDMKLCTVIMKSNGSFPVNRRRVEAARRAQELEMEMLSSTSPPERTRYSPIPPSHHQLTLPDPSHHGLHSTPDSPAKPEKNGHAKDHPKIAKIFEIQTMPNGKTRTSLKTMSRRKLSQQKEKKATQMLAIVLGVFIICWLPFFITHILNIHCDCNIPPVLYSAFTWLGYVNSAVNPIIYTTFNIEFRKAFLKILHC
Sequence of 5-hydroxytryptamine receptor 7 (P34969 whole entry): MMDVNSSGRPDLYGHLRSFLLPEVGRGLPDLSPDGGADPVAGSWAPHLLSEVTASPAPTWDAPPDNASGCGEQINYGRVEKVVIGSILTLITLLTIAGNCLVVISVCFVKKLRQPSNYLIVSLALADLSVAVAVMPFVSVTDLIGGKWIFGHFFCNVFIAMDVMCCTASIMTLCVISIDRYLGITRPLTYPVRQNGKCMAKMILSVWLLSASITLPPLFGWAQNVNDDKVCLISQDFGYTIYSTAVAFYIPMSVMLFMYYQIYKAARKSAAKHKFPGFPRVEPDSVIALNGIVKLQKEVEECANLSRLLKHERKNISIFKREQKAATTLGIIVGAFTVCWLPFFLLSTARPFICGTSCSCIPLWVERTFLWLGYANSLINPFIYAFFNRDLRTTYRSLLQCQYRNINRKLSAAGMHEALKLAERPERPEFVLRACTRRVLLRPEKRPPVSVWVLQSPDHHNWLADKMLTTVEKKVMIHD
Sequence of 5-hydroxytryptamine receptor 6 (Rattus norvegicus, UniProt P31388) (P31388 whole entry): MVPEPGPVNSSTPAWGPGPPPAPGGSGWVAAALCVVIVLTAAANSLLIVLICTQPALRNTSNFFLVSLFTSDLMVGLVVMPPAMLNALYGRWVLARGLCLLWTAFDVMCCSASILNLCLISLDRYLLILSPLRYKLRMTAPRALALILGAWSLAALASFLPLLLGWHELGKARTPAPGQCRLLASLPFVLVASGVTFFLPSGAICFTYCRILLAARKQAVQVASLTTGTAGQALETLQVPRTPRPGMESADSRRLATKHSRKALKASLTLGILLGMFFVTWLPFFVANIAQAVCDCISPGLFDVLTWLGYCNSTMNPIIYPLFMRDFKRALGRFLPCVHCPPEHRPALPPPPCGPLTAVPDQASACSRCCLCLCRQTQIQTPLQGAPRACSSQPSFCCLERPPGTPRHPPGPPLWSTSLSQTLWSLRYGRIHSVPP

Take `Cc1c(C2=CCNCC2)c2ccccc2n1S(=O)(=O)c1cc2ccccc2cn1`: the Ki in series [1] was determined as 20 nM.

`CSc1nn2c(C)cc(C)nc2c1S(=O)(=O)c1ccccc1` displayed a Ki in series [2] of 2.1 nM.

Regarding `O=S(=O)(c1ccc2cccnc2c1)n1cc(C2=CCNCC2)c2ccc(Cl)cc21`, in series [1], the inhibition constant Ki amounted to 22 nM. This lies in the double-digit nanomolar range.

In series [1], `COc1ccc2c(c1)c(C1=CCN(C)CC1)cn2S(=O)(=O)c1ccc2cccnc2c1` came in with an inhibitory constant (Ki) of 82 nM.

Take `O=S(=O)(c1cnc2ccccc2c1)n1cc(C2=CCNCC2)c2cc(Cl)ccc21`: the affinity in [1] corresponds to a Ki of 11 nM.

With `COc1ccc2c(c1)c(C1CCNCC1)cn2S(=O)(=O)c1ccc2cccnc2c1`, the affinity in [1], expressed as Ki, was 30 nM.

Consider `O=S(=O)(c1ccc2cccnc2c1)n1cc(C2=CCNCC2)c2cc(Cl)ccc21`, for which the Ki was found to be 7320 nM in series [3]; 9 nM in series [1]; 2590 nM in [8]; 1170 nM in series [9]; 2470 nM in series [10]. Moreover, the Ratio Ki in series [4], in [5], in [6] and in [7] was 70 each time.

`O=S(=O)(c1ccc2cccnc2c1)n1cc(C2=CCNCC2)c2ccccc21` showed an inhibition constant Ki in series [1] of 7 nM. This lies in the single-digit nanomolar range.

For the molecule `COc1ccc2c(c1)c(C1=CCNCC1)cn2S(=O)(=O)c1cnc2ccccc2c1`, the Ki in [1] came out at 8 nM.

As for `Cc1c(C2=CCNCC2)c2ccccc2n1S(=O)(=O)c1ccc2cccnc2c1`, in [1], the inhibition constant (Ki) amounted to 18 nM.

`COc1ccc2c(c1)c(C1=CCNCC1)cn2S(=O)(=O)c1cc2ccccc2cn1` yielded a Ki in series [1] of 6 nM.

With `COc1ccc2c(c1)c(C1=CCNCC1)cn2S(=O)(=O)c1cccc2ncccc12`, the Ki in [3] is 2350 nM; in series [1], 4 nM; in series [8] it was 1550 nM; in series [9], 302 nM; in series [10], 2940 nM. Besides, the Ratio Ki in series [4], in series [5], in series [6] and in series [7] was 70 in each case.

Molecule `O=S(=O)(c1cncc2ccccc12)n1cc(C2=CCNCC2)c2cc(Cl)ccc21` showed a Ki in series [1] of 18 nM.

`O=S(=O)(c1cnc2ccccc2c1)n1cc(C2=CCNCC2)c2ccccc21` showed an inhibition constant (Ki) in [1] of 13 nM.

`CCCCN1CC=C(c2cn(S(=O)(=O)c3ccc4cccnc4c3)c3ccc(OC)cc23)CC1`: the Ki in [1] was 219 nM.

Molecule `COc1ccc2c(c1)c(C1CCNCC1)cn2S(=O)(=O)c1cncc2ccccc12` had an inhibitory constant (Ki) in series [1] of 24 nM.

In series [1], `O=S(=O)(c1cnc2ccccc2c1)n1cc(C2=CCNCC2)c2ccc(Cl)cc21` showed a Ki of 37 nM.

`O=S(=O)(c1cccc2ncccc12)n1cc(C2=CCNCC2)c2cc(Cl)ccc21`: the inhibition constant (Ki) in series [1] came to 11 nM.

For the molecule `O=S(=O)(c1ccc2ncccc2c1)n1cc(C2=CCNCC2)c2ccc(Cl)cc21`, the affinity in series [1], expressed as Ki, was 112 nM.

In series [1], `O=S(=O)(c1cncc2ccccc12)n1cc(C2=CCNCC2)c2ccccc21` gave a Ki of 5 nM.

`COc1ccc2c(c1)c(C1=CCNCC1)cn2S(=O)(=O)c1ccc2ncccc2c1` registered a Ki in series [1] of 14 nM. Against the preceding molecule, the Ki is about 2.8-fold higher.

In the case of `O=S(=O)(c1ccccc1)c1cnc2c(N3CCNCC3)cccc2c1` [INTEPIRDINE], in series [11], the Activity entry is recorded as “Non-Toxic”. In addition, the minimal effective dose in series [12] and in series [13] was 3 mg/kg each time. Besides, the outcome in [14], in series [15] and in series [16] was Active. The molecule further had a Ki in series [17] of 0.234 nM.

`O=S(=O)(c1cc2ccccc2cn1)n1cc(C2=CCNCC2)c2ccc(Cl)cc21` had a Ki in series [1] of 102 nM.

Consider `O=S(=O)(c1cc2ccccc2cn1)n1cc(C2=CCNCC2)c2ccccc21`, for which, in series [1], the inhibition constant (Ki) amounted to 12 nM.

With `O=S(=O)(c1ccc2ncccc2c1)n1cc(C2=CCNCC2)c2ccccc21`, the Ki in series [3] is 6660 nM; in [1], 20 nM; in series [8], 1410 nM; in [9] it was 1410 nM; in series [10], 1870 nM. The Ratio Ki in [4], in series [5], in series [6] and in series [7] was 70 each time.

The molecule `CCCN1CC=C(c2cn(S(=O)(=O)c3ccc4cccnc4c3)c3ccc(OC)cc23)CC1` showed a Ki in [1] of 247 nM.
